The target of assay [1] is T1, Histamine H3 receptor (Cavia porcellus, UniProt Q9JI35). Kind of assay: pD2 values against H3 receptor of guinea pig jejunum were determined. In kind it is tissue-based. In a few lines: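 Isolated guinea pig jejunum segments, electrically stimulated so that endogenous acetylcholine release evokes contractile twitches. Cumulative concentrations of the compound were added, and the concentration-dependent inhibition of the evoked twitches gave a concentration–response curve. Tissue from at least four animals was used, each tested in triplicate. Student's t-test, with p < 0.05 taken as significant.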
T1 sequence (Q9JI35 whole entry): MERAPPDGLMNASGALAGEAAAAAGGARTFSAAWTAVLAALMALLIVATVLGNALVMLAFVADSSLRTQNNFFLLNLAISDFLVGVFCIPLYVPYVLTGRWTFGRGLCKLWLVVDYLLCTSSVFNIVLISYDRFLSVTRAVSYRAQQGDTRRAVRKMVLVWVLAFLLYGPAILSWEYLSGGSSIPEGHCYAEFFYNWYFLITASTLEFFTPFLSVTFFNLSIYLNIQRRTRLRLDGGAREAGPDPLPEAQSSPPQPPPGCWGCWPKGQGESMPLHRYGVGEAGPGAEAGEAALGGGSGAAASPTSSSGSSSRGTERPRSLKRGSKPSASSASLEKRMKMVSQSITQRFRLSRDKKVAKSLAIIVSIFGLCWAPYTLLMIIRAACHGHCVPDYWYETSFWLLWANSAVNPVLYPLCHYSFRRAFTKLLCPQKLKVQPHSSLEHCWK

Assay [2] addresses Histamine H3 receptor (Cavia porcellus) (UniProt Q9JI35). Conditions: Ileum.
The target in assay [3] is T1, Histamine H3 receptor. Description: pA2 values against H3 receptor of guinea pig ileum were determined. Conditions: read-out: pA2 (converted). Type of assay: tissue-based.
Assay [4] has as its target T1, Histamine H3 receptor. Kind of assay: Tested in vitro for antagonist activity against H3 receptor of guinea pig jejunum. In kind it is functional, tissue-based. The note with it: read-out: pA2 (converted). In a few lines:
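Isolated guinea pig jejunum segments were electrically stimulated, giving twitches from endogenous acetylcholine release. Antagonism was tested against cumulative (R)-α-methylhistamine concentration–response curves, using at least three antagonist concentrations. pA2 was the negative log of the Schild plot abscissal intercept. Tissues came from at least four animals, tested in triplicate; Student's t-test, p < 0.05.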

Assay [5] has as its target T2, Histamine H2 receptor (Homo sapiens, UniProt P25021). Kind of assay: Binding affinity against human H2 receptor by the displacement of [125I]iodoaminopotentidine, bound to membranes of CHO cells. Type of assay: cell membranes.
In assay [6] the target is T3, Histamine H1 receptor (Cavia porcellus, UniProt P31389). Description: Binding affinity against H1 receptor of guinea pig by the displacement of [3H]mepyramine, bound to membranes of CHO cells. Type of assay: cell membranes. In a few lines:
(§1)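 Displacement of [3H]mepyramine from membranes of CHO cells expressing guinea pig H1 receptors. At least three independent experiments, each performed in triplicate.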

Assay [7] concerns the target T3, Histamine H1 receptor. Description: Binding affinity for H1 receptor of guinea pig by the displacement of [3H]mepyramine, bound to membranes of CHO cells. In kind it is cell membranes. The gist of the method:
as §1
On the technique in general: Displacement assays read how much labelled ligand stays bound in the presence of the test substance.

Assay [8] deals with T2, Histamine H2 receptor. Description: Binding affinity against human H2 receptor by the displacement of [125I]iodoaminopotentidine bound to membranes of CHO cells. Type of assay: cell membranes. In a few lines: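 Displacement of [125I]iodoaminopotentidine from membranes of CHO cells expressing human H2 receptors. At least three independent experiments, each performed in triplicate.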

The target of assay [9] is Histamine H3 receptor (Cavia porcellus) (UniProt Q9JI35). Conditions: Jejunum.
Sequence of Histamine H3 receptor (Cavia porcellus) (Q9JI35 whole entry): as above

Bounds are passed on as bounds.

T3 sequence (P31389 whole entry): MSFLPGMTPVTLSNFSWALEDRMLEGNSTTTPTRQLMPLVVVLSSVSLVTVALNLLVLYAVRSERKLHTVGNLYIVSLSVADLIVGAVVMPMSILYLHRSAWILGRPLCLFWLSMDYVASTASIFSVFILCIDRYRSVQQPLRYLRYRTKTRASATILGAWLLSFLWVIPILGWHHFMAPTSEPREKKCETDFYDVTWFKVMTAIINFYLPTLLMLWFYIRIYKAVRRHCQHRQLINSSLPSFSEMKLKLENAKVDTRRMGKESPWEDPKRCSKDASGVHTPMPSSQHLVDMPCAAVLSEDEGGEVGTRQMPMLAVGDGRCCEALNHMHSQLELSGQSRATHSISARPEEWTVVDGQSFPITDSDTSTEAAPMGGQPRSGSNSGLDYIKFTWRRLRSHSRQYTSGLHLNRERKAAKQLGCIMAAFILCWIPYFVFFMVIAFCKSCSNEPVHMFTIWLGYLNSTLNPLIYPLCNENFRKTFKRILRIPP
T2 sequence (P25021 whole entry): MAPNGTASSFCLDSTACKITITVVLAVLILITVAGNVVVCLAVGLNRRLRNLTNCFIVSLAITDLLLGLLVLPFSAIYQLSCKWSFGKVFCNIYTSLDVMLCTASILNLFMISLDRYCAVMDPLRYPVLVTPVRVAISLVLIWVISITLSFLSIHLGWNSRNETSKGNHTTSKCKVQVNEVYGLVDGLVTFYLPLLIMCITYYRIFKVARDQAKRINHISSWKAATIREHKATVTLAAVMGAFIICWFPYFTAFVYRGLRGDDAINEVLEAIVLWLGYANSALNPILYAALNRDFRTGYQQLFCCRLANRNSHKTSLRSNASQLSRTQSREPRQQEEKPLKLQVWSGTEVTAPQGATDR

Turning to `C[C@@H](N)Cc1c[nH]cn1`, on Histamine H3 receptor [1], the pD2 came out at 7.8.
`N=C(N)SCCc1c[nH]cn1` returned a pD2 in assay [2] of 8.1.
Consider `N=C(N)SCCCc1c[nH]cn1`, for which the Kb at Histamine H3 receptor [3] was 0.01 µM.
In general, Ki refers to a dissociation constant, usually derived from enzyme kinetics or from competition with a known ligand. Low readings indicate a stronger hold on the target, high ones a looser hold on the target. `NCCCCCCCCc1cnc[nH]1`: the Kb on Histamine H3 receptor [4] is 1 µM. The Ki is 31.6 µM at Histamine H2 receptor [5] and 2.51 µM at Histamine H1 receptor [6].
Turning to `NCCCCc1c[nH]cn1` [IMBUTAMINE], the Kb on Histamine H3 receptor [4] is 0.02 µM. Moreover, the Ki on Histamine H1 receptor [7] is 398 µM; on Histamine H2 receptor [8], 794 µM.
With `NCCCCCc1c[nH]cn1` [IMPENTAMINE], the Kb on Histamine H3 receptor [4] was 0.00398 µM. Also, the inhibition constant Ki was 251 µM at Histamine H2 receptor [5] and 126 µM on Histamine H1 receptor [6].
`NCCc1c[nH]cn1` showed a pD2 in [9] of 6.2.
Take `NCc1c[nH]cn1`: the Kb at Histamine H3 receptor [4] was over 1000 µM. Also, the Ki on Histamine H2 receptor [5] and on Histamine H1 receptor [6] was over 1000 µM each time.
For `NCCCc1c[nH]cn1` [HOMOHISTAMINE], the Kb on Histamine H3 receptor [4] was 1.26 µM. The inhibitory constant (Ki) on Histamine H2 receptor [5] and at Histamine H1 receptor [6] was over 1000 µM in each case.
Regarding `NCCCCCCCCCCc1c[nH]cn1`, the Kb at Histamine H3 receptor [4] was 1 µM. Moreover, the inhibition constant (Ki) at Histamine H2 receptor [5] is 20 µM; at Histamine H1 receptor [6], 0.631 µM.
The like results for `NCCCCCCc1cnc[nH]1` were, in that order, 0.0158 µM, 200 µM and 126 µM.

The values above are taken from ChEMBL document CHEMBL1128733 (J Med Chem, 1995).
